Measurements gathered from unrelated publications.
Target: Tyrosine-protein kinase receptor TYRO3 (TYRO3, Homo sapiens, UniProt Q06418)
One construct used (Q06418 41-890): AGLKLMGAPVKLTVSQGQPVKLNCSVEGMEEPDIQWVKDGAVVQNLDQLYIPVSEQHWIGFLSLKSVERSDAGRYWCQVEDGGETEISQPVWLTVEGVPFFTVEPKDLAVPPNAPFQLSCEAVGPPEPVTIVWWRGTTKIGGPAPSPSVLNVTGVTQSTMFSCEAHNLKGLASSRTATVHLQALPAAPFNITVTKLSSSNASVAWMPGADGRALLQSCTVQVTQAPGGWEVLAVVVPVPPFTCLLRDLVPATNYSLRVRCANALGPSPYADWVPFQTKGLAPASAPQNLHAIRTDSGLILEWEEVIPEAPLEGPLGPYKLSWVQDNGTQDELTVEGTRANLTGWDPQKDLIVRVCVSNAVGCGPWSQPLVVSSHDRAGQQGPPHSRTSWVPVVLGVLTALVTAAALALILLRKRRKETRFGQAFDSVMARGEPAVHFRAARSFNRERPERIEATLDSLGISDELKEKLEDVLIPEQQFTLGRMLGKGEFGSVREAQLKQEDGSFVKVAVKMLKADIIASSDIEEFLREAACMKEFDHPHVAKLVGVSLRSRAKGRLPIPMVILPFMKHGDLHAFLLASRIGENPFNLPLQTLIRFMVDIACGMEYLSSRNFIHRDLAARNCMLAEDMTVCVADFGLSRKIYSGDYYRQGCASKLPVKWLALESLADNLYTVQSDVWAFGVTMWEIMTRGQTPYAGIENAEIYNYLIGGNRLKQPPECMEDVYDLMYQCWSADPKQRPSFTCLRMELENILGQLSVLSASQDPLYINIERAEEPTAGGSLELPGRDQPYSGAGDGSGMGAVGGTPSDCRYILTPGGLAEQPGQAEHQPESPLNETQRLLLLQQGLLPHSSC

`COc1ccnn2ncc(-c3ccnc(N(C)C)n3)c12` has a remaining binding of 100% (binding; 1 µM).
`O=C(c1ccc(Nc2nccc(-c3cc4ccccc4s3)n2)cc1)N1CCC(N2CCCC2)CC1` has a remaining binding of 95% (binding, competition with immobilised ligand; 1 µM).
The remaining binding of `O=C(Nc1c[nH]nc1C(=O)NC1CCNCC1)c1cc(F)cc(F)c1` is reported as 100% (binding, competition with immobilised ligand; 1 µM).
For `CS(=O)(=O)NCC[C@H](NC(=O)c1cncc2c1cnn2-c1ccc(F)cc1)c1ccnc(S(C)(=O)=O)c1`, the remaining binding was 94% (cell-free assay, competition with immobilised ligand; 1 µM).
For `c1cncc(-c2cccc(Nc3nccc(NC4CCCCC4)n3)c2)c1`, the remaining binding was 9.3% (binding, competition with immobilised ligand; 10 µM).
With `CCc1ccccc1C(=O)Nc1n[nH]c2c(C)c(F)c(C3C(C#N)=C(C)N(C)C(C)=C3C#N)cc12` the remaining binding was 100% (cell-free assay, competition with immobilised ligand; 1 µM).
With `O=C(NCCCN1CCOCC1)c1ccc(Nc2ncc(Cl)c(-c3ccc(Cl)s3)n2)cc1` the remaining binding was 94% (binding, competition with immobilised ligand; 1 µM).
`CNCc1ccccc1-c1csc([C@H](C)Nc2nc(C)nc3cc(OC)c(OC)cc23)c1` gave a remaining binding of 100% (cell-free assay, competition with immobilised ligand; 1 µM).
For `Cc1cnn2ncc(-c3ccnc(N(C)C)n3)c2c1`, the remaining binding was 100% (binding; 1 µM).
The remaining binding of `CNC(=O)[C@@H]1CC[C@@H](n2c(-c3ccc4cnccc4c3)nc3ccc(C(=O)NCc4cccc(C(N)=O)c4)cc32)C1` is reported as 100% (binding, competition with immobilised ligand; 1 µM).
For `C[C@H](c1ccc(F)cc1)N(Cc1cccc(C(=O)O)c1)C(=O)c1cnc2ccccc2c1`, the remaining binding was 100% (cell-free assay, competition with immobilised ligand; 1 µM).
`C[C@@H](c1ccc(-n2cnc3c(N)ncnc32)cc1)N1CCc2nn(C)c(Cc3ccccc3)c2C1=O` has a remaining binding of 100% (binding, competition with immobilised ligand; 0.1 µM).
For `C[C@@H]1CCN(c2nccc(-c3cnn4ncccc34)n2)C1`, the remaining binding was 100% (binding; 1 µM).
`Cc1cnc(Nc2ccc(C(=O)N3CCC(N4CCCC4)CC3)cc2)nc1-c1cc2ccccc2s1` gave a remaining binding of 58% (binding, competition with immobilised ligand; 1 µM).
For `CN(C)c1nccc(-c2cnc3ncccn23)n1`, the remaining binding was 100% (binding; 1 µM).
With `FC(F)(F)Oc1cccc(-c2cnc3ccc(-c4ccncc4)nn23)c1` the remaining binding was 83% (cell-free assay, competition with immobilised ligand; 5 µM).
The remaining binding of `CN(C)c1ncc(F)c(-c2cnn3ncccc23)n1` is reported as 75% (binding; 1 µM).
For `Nc1c(C(=O)NCc2ccc(C(=O)NCCCC3CCCCC3)cc2)cnn1-c1ccccc1`, the remaining binding was 100% (cell-free assay, competition with immobilised ligand; 0.1 µM).
`CN(CCCC(F)(F)F)c1nccc(-c2cnn3ncccc23)n1` gave a remaining binding of 93% (binding; 1 µM).
`C=CC(=O)N1CCC(C(=O)NCC(=O)N2CCN(c3nc(-c4cnc(N)nc4C(F)F)nc(N4CCOCC4)n3)CC2)CC1` has a remaining binding of 100% (binding, competition with immobilised ligand; 1 µM).
The remaining binding of `N[C@H]1CCN(c2nccc(-c3cnn4ncccc34)n2)C1` is reported as 88% (binding; 1 µM).
`C[C@@H](c1cccc(C#N)c1)n1cc(Cl)cc(C(N)=O)c1=N` gave a remaining binding of 68% (cell-free assay, competition with immobilised ligand; 1 µM).
